TbMetRS inhib: blocks T. brucei methionyl-tRNA synthetase activity | purified T. brucei MetRS, ATP depletion, Kinase-Glo luminescence | inhibition, % at 11.9 µM | actives 0.4% (n = 360,000);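 active = inhibition above a per-plate cutoff of the control wells' mean inhibition plus 3 SD, cut at about 5.5% in these data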;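 note: 0% = DMSO wells median and 100% = median of wells with control inhibitor compound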
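assay system = parasite MetRS enzyme | timing = 15 min preincubation, 2 h reaction, all 25 °C | evaluation = percent inhibition relative to median high and low control wells | medium = HEPES buffer containing pyrophosphatase, BSA, spermine, DTT | compound = single dose, 11.9 µM final nominal, 0.9% final DMSO | detection = Kinase-Glo luminescence, ATP depletion format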
IDE act: boosts human insulin-degrading enzyme activity in HEK cells; P14735; AID 493087; activation, % at 5.96 µM; actives 0.073% (n = 340,000); FAbeta-B cleavage, fluorescence polarization; 0% vehicle, 100% cell-free pure enzyme wells;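 active = activation above the mean of all tested compounds plus 3 SD, set per screening campaign, cut at about 17% in these data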
Target sequence (P14735 whole entry, looked up): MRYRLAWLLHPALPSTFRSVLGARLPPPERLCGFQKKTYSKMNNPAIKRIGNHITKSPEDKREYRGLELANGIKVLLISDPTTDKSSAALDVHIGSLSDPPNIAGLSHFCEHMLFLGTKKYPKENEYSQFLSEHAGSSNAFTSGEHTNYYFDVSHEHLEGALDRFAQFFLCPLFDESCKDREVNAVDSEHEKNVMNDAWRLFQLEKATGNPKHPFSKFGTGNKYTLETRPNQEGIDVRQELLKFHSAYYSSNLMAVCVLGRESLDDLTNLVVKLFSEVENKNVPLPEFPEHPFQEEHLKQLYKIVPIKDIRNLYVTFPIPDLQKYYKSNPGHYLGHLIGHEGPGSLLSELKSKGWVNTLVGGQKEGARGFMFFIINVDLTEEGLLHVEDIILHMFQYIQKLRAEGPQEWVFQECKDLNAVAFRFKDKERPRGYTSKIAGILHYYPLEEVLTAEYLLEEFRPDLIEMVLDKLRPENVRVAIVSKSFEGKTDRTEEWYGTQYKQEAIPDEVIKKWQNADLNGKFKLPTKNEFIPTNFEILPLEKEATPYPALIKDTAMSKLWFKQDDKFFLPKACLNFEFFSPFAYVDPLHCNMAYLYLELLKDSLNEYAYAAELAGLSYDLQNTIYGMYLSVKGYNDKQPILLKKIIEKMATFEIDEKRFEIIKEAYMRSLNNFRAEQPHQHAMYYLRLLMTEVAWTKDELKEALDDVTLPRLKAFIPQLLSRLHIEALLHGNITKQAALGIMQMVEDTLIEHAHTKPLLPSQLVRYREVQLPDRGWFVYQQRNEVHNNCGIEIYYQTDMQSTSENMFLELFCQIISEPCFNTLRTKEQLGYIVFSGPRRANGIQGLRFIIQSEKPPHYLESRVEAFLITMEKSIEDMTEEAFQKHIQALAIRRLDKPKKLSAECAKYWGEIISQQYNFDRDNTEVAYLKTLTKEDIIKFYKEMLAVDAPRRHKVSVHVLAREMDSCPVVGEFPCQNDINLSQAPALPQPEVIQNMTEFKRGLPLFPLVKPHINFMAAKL
IDE cell inh: inhibits human insulin-degrading enzyme in HEK cells. actives 0.41% (n = 320,000). AID 434962. FAbetaB cleavage, fluorescence polarization. P14735. inhibition, % at 5.59 µM;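 active = percent inhibition above the average of all tested compounds plus 3 SD, set per screening campaign, cut at about 16% in these data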;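 note: IDE supplied by intact live HEK cells; FP after avidin binding of uncleaved biotin substrate so inhibition keeps polarization high; 0% = DMSO wells and 100% = 60 µM reference IDE inhibitor Ii1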
Yeast superoxide: yeast age-related superoxide inhibition as caloric restriction mimetic. S. cerevisiae aged cells, superoxide DHE fluorescence; stronger effect = lower value. superoxide response (% of plate mean), % at 10 µM. actives 0.18% (n = 330,000). AID 2690;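 active = superoxide response under a set limit, about three screen SD below normal, cut at about 65% in these data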;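 note: yeast aged for seven days with compound at 30 °C before DHE staining; 100% = average MFI of all compound-treated wells on the plate with controls excluded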
HDAC3 inhib: human HDAC3 inhibition; O15379; recombinant HDAC3, fluorogenic peptide/trypsin coupled, fluorescence; inhibition, % at 8.3 µM; actives 0.15% (n = 320,000); AID 2718; in the data active = inhibition above about 26%, passing the limit was not always enough
Efflux pump inh: inhibitors of Candida antifungal efflux pumps expressed in yeast; S. cerevisiae Candida pump triplex, Nile Red efflux; inhibition, % at 10 µM; actives 0.44% (n = 330,000);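 active = plate passing quality check with inhibition over a set limit, or well fluorescence over plate mean plus 4 SD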;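 note: Nile Red retained in pooled yeast measured as flow cytometry median fluorescence; 0% = buffer negative control and 100% = Enniatin B positive control; higher means more Nile Red kept so more efflux inhibition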
Yeast cmpd fluor: flagged as fluorescent in efflux inhibitor counter-screen; shares compounds with Efflux pump inh; fluorescence ratio to DMSO, % at 10 µM; S. cerevisiae AD/pABC3, compound fluorescence, flow cytometry; actives 4% (n = 1,700);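 active = fluorescence ratio to DMSO above its plate's cutoff, the plate mean ratio plus 5 SD, cut at about 210% in these data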;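 note: unstained yeast with no Nile Red so the signal is compound autofluorescence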
Mdr1 pump inh: Candida Mdr1 efflux pump inhibition. shares compounds with Efflux pump inh. S. cerevisiae AD/CaMDR1, Nile Red efflux, flow cytometry. inhibition, % at 10 µM. actives 1% (n = 1,700); in the data active = inhibition above about 26%;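 note: 0% = DMSO vehicle and 100% = reference inhibitor; higher means more Nile Red retained so more efflux inhibition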
Cdr2 pump inh: inhibitors of Candida albicans Cdr2 efflux pump; shares compounds with Efflux pump inh; S. cerevisiae AD/CaCDR2, Nile Red retention, flow cytometry; Nile Red retention ratio vs DMSO, % at 10 µM; actives 4% (n = 1,700); AID 588520; in the data active = Nile Red retention ratio vs DMSO above about 190%;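 note: higher ratio means more blocking of Cdr2 efflux of the dye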
Cdr1 pump inh: Candida Cdr1 efflux pump inhibition; shares compounds with Efflux pump inh; S. cerevisiae AD/CaCDR1, Nile Red efflux, flow cytometry; inhibition, % at 10 µM; actives 1% (n = 1,700);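 active = inhibition above the screen-wide mean plus twice its standard deviation, cut at about 32% in these data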
An asterisk follows results filed as active; · = no result shown; + = active, no number. Rows were chosen to be rich in hits. Some 1.4% of all compounds tested hit in one or more screens of this group.

SMILES | TbMetRS inhib | IDE act | IDE cell inh | Yeast superoxide | HDAC3 inhib | Efflux pump inh | Yeast cmpd fluor | Mdr1 pump inh | Cdr2 pump inh | Cdr1 pump inh
COc1ccc(N2CCN(C(=O)CNC(=O)c3ccccc3Cl)CC2)cc1 | -0.2 | 5.7 | 6.6 | 87.6 | 6.2 | 0.1 | · | · | · | ·
N#CCSc1nc2c(sc(=S)n2Cc2ccco2)c(=O)n1-c1ccc(F)cc1 | 0.3 | 5.4 | -3.6 | 123.7 | -6.5 | 5.9* | 111.3 | 0.1 | 116.0 | -0.2
O=C(NCCC1=CCCCC1)C1CCC(CNc2nc(=S)[nH]c3ccccc23)CC1 (stereo unspecified) | -0.7 | 0.2 | -9.1 | 101.2 | 0.4 | 1.1* | 114.8 | -0.1 | 107.8 | -0.1
O=C(Nc1nc2ccccc2s1)C1CCN(S(=O)(=O)c2cc([N+](=O)[O-])ccc2Cl)CC1 | 0.1 | -3.4 | 2.8 | 114.1 | · | 0.1 | · | · | · | ·
COCC(=O)N(Cc1cc2cc(C)ccc2[nH]c1=O)c1ccc(C)c(C)c1 | 0.5 | 5.8 | -1.7 | 94.1 | 9.3 | 0.1 | · | · | · | ·
COc1ccc(CN(C)C(=O)c2ccc3c(=O)n4c(nc3c2)CCC4)cc1 | -0.5 | 2.1 | 3.0 | 92.0 | -5.9 | 0.1 | · | · | · | ·
CCOc1cc(C2C3=C(CCCC3=O)Nc3nc(C(=O)OC)nn32)ccc1OC (stereo unspecified) | -0.1 | -4.6 | 2.1 | 123.0 | 2.0 | 1.4* | 103.4 | 0.0 | 99.3 | 0.2
CC(=O)Oc1ccc(-n2c(=O)c3ccccc3c3ccccc3c2=O)cc1 | -1.0 | 4.1 | 0.8 | 100.3 | 8.5 | 0.0 | · | · | · | ·
Cc1ccc(NC(=O)COC(=O)CCc2ccccc2)cc1S(=O)(=O)N1CCOCC1 | -0.3 | 1.1 | -4.4 | 75.7 | 0.1 | -0.3 | · | · | · | ·
N#Cc1ccc(Oc2cccc3cccnc23)c([N+](=O)[O-])c1 | -1.3 | 7.1 | 1.1 | 91.1 | 2.6 | -0.1 | · | · | · | ·
O=C(NCc1ccccc1)c1nc(-c2c(F)cccc2F)oc1-c1ccccc1 | -0.2 | · | · | · | · | · | · | · | · | ·
CCOc1ccc(NC(=O)NC2CCCc3ccccc32)cc1 (stereo unspecified) | -0.2 | 0.1 | 9.2 | 104.2 | -2.6 | 6.5* | 102.6 | -0.2 | 109.4 | -0.1
CCC1=C(OC(=O)N(CC)CC)N2C(=O)OC(=NCCc3c[nH]c4ccccc34)[C@]2(Cc2ccccc2)[C@H]2C1=CC[C@H]1C(=O)N(C)C(=O)[C@H]12 | -0.5 | 5.6 | 4.0 | 99.5 | 3.1 | 95.8* | 111.5 | 38.8* | 124.7 | 0.9
COc1ccc(S(=O)(=O)N2CCOC2CNC(=O)C(=O)NCc2ccc3c(c2)OCO3)cc1OC (stereo unspecified) | -0.2 | 0.2 | -2.9 | 99.9 | 1.8 | -0.1 | 107.8 | -0.1 | 99.7 | -0.2
CC[n+]1c(/C=C/c2ccc(N(C)C)cc2)ccc2ccccc21 | -3.2 | 2.4 | 8.5 | 89.7 | 14.6 | 10.9* | + | 15.9 | 120.6 | 9.4
O=C(NC(=S)Nc1ccc2[nH]c(=O)[nH]c2c1)c1ccccc1Cl | 0.3 | -3.3 | 0.6 | 94.2 | 0.1 | 6.2* | 92.1 | -0.1 | 105.1 | 0.0
COc1ccc(NC(=O)C2OC3OC(C)(C)OC3C3OC(C)(C)OC23)cc1 (stereo unspecified) | -0.8 | -0.2 | 6.0 | 90.1 | -0.4 | 1.5* | 101.2 | 0.1 | 120.1 | 0.1
Cc1cc(=O)n2[nH]c(-c3ccccc3)cc2n1 | 0.1 | -3.9 | 3.1 | 94.4 | -11.1 | 0.0 | · | · | · | ·
CCOC(=O)c1c(NC(=S)Nc2ccccc2)sc2c1CC(C)(C)SC2 | 0.8 | -1.8 | -1.8 | 111.1 | 14.3 | 0.5* | 202.2 | 5.7 | 245.2* | 4.3
COc1ccc(C(C(=O)NC(C)(C)C)N(CC2CCCO2)C(=O)CCC(=O)Nc2cc(C)on2)cc1 (stereo unspecified) | -1.9 | 5.8 | 10.2 | 117.6 | 1.9 | 0.8* | 100.0 | -0.5 | 98.1 | 0.1
CCC1CCCCN1CCCNC(=O)CN1C(=O)COc2ccc(S(=O)(=O)N3CCOCC3)cc21 (stereo unspecified) | -0.1 | 3.1 | -1.3 | 111.9 | -4.1 | 43.1* | 103.0 | -0.3 | 93.5 | 0.1
CC(=O)NCc1ccc(C(=O)CSc2nnc(C3CC3)n2C2CC2)cc1 | -0.5 | -0.7 | -1.4 | 92.8 | -3.3 | -0.1 | · | · | · | ·
Cc1cc(C(=O)NC2CC(C)(C)Cc3c2cnn3-c2ccc(F)cc2)no1 (stereo unspecified) | -0.1 | 0.2 | -3.3 | 93.8 | -2.9 | 0.0 | 103.4 | 0.0 | 101.5 | 0.0
N#C/C(=C\c1ccc(-c2ccc(C(=O)O)cc2)o1)C(=O)NCC1CCCO1 (stereo unspecified) | -0.3 | 5.3 | 2.7 | 98.5 | -2.2 | 0.3 | · | · | · | ·
COc1cccc(-n2nnnc2SCC(=O)NCCc2ccccc2)c1 | -0.9 | 5.2 | -0.7 | 88.6 | 4.6 | -0.1 | · | · | · | ·
SMILES | TbMetRS inhib | IDE act | IDE cell inh | Yeast superoxide | HDAC3 inhib | Efflux pump inh | Yeast cmpd fluor | Mdr1 pump inh | Cdr2 pump inh | Cdr1 pump inh
CCOc1cc(/C=C2\SC(=Nc3ccccc3)N(c3ccccc3)C2=O)ccc1OCC(=O)O | 0.2 | 1.1 | -2.9 | 95.0 | 6.9 | 6.4* | 98.6 | -0.3 | 88.8 | -0.3
CCOC(=O)Nc1cc(OC)cc2ccc(C)nc12 | 0.0 | · | · | · | · | · | · | · | · | ·
COc1ccc2oc(C(=O)OCC(=O)N(C)c3c(N)n(Cc4ccccc4)c(=O)[nH]c3=O)c(C)c2c1 | -0.2 | 1.6 | -1.6 | 116.2 | 0.2 | -0.1 | · | · | · | ·
C/C(=N\NC(=O)CSCc1ccccc1Br)c1cccc([N+](=O)[O-])c1 | 0.2 | 2.3 | -7.0 | 98.5 | -1.0 | 6.5* | 100.3 | -0.2 | 96.3 | 0.0
CCC(=O)NC(c1ccco1)c1cc(Cl)c2cccnc2c1O (stereo unspecified) | -0.6 | 7.1 | -2.0 | 92.7 | 5.3 | 3.0* | 92.1 | -0.1 | 109.4 | 0.1
COC(=O)CSc1nnc(CNC(=O)c2cccs2)n1-c1cccc(C)c1 | -0.7 | 5.1 | · | · | · | · | · | · | · | ·
CCN(Cc1ccccc1)C(c1ccncc1)c1nnnn1C(C)(C)C (stereo unspecified) | -0.5 | 1.0 | -0.9 | 89.9 | -1.9 | 0.4* | 101.7 | -0.1 | 107.2 | -0.1
O=c1[nH]c(Nc2ccccc2Cl)cc2ccccc12 | 4.3 | -6.6 | 9.1 | 139.0 | -7.5 | 0.2 | · | · | · | ·
OCC[C@H]1C[C@H](O)[C@@H](O)[C@]2(OCc3ccccc32)O1 | -0.1 | 1.2 | -0.8 | 85.6 | -4.4 | 0.2 | · | · | · | ·
CCOc1ccccc1/C=C/c1onc(C)c1S(=O)(=O)N1CCC(C(=O)N(CC)CC)CC1 | 0.0 | 2.1 | 4.7 | 113.6 | 5.3 | 0.2* | 105.6 | -0.3 | 108.3 | 0.0
CSc1nc(-c2ccc(N(C)C)cc2)c(C#N)c(=O)n1C | -0.7 | -8.2 | 6.9 | 103.6 | -0.4 | 0.2 | · | · | · | ·
CC(C)N(C)S(=O)(=O)c1ccc(Cl)c(C(=O)O)c1 | -0.4 | 2.3 | -1.1 | 99.7 | -4.1 | 0.1 | · | · | · | ·

Compound activity (PubChem BioAssay)
